B1: tRNA (parent)
chain: GUUCCGUUGGCGUAAUGGUAACGCGUCUCCCUCCUAAGGAGAAGACUGCGGGUUCGAGUCCCGUACGGAACG

Variants of: B1
Test: yeast fitness, log relative to wild type (ln ratio); higher = fitter; tRNA-Arg(CCU), competitive growth, 37 C, 1 M NaCl
How it was run: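 Fitness is the natural log of each genotype's generations divided by the wild type's. Generations were derived as OD-scaled log2 output/input frequency from 125 bp paired-end Illumina counts, weighting replicates by inverse variance. Pools of the tRNA-Arg(CCU) variant library, on a HIS3 centromeric plasmid in BY4742 lacking the chromosomal gene, grew ~6.5 generations (~26.5 h) in SC-HIS 1M NaCl at 37 °C after 4 generations in SC-HIS at 30 °C.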

First: AUUCCAUUGGCGUAAUGGUAACGCGUCUCCCUCCUAAGGAGAAGAUUGCGGGUUCGAGUCCCGUAUGGAAUG [G1A G6A C46U C66U C71U]
Second: AUUCCAUUGGCGUAAUGGUAACGCGUCUCCCUCCUAAGGAGAAGACUGCGGGUUCGAGUCCCGUAAGGAGUG [G1A G6A C66A A70G C71U]
The “yeast fitness (ln)” value of the first is higher: 0.000947 for the first, -0.267 for the second.

Compared with AUUCCAUUGGCGUAAUGGUAACGCGUCUCCCUCCUAAGGAGAAGACUGCGGGUUCGAGUCCCGUAUGGGGCG [G1A G6A C66U A69G A70G], AUUCCAUUGGCGUAAUGGUAACGCGUCUCCCUCCUAAGGAGAAGACUGCGGGUUCGAGUCCCGUAUGGGUCG [G1A G6A C66U A69G A70U] is higher in “yeast fitness (ln)” value: -0.235 for the first, -0.102 for the second.

First: AUUCCAUUGGCGUAAUGGUAACGCGUCUCCCUCCUAAGGAGAAGAUUGCGGGUUCGAGUCCCGUAAGGAGUG [G1A G6A C46U C66A A70G C71U]
Second: AUUCCAUUGGCGUAAUGGUAACGCGUCUCCCUCCUAAGGAGAAGAUUGCGGGUUCGAGUCCCGUACGGGGCG [G1A G6A C46U A69G A70G]
The “yeast fitness (ln)” value of the first is lower: -0.128 for the first, -0.123 for the second.

Compared with AUUCCAUUGGCGUAAUGGUAACGCGUCUCCCUCCUAAGGAGAAGAUUGCGGGUUCGAGUCCCGUACGGGUCG [G1A G6A C46U A69G A70U], AUUCCAUUGGCGUAAUGGUAACGCGUCUCCCUCCUAAGGAGAAGAUUGCGGGUUCGAGUCCCGUACGGAAUG [G1A G6A C46U C71U] is lower in “yeast fitness (ln)” value: -0.0698 for the first, -0.109 for the second.

First: AUUCCAUUGGCGUAAUGGUAACGCGUCUCCCUCCUAAGGAGAAGAUUGCGGGUUCGAGUCCCGUAAGGGGUG [G1A G6A C46U C66A A69G A70G C71U]
Second: AUUCCAUUGGCGUAAUGGUAACGCGUCUCCCUCCUAAGGAGAAGAUUGCGGGUUCGAGUCCCGUAUGGGAUG [G1A G6A C46U C66U A69G C71U]
The “yeast fitness (ln)” value of the first is lower: -0.151 for the first, -0.0213 for the second.

Compared with AUUCCAUUGGCGUAAUGGUAACGCGUCUCCCUCCUAAGGAGAAGACUGCGGGUUCGAGUCCCGUAUGGAGUG [G1A G6A C66U A70G C71U], AUUCCAUUGGCGUAAUGGUAACGCGUCUCCCUCCUAAGGAGAAGAUUGCGGGUUCGAGUCCCGUAUGGGGUG [G1A G6A C46U C66U A69G A70G C71U] is lower in “yeast fitness (ln)” value: -0.0543 for the first, -0.0914 for the second.

Going from AUUCCAUUGGCGUAAUGGUAACGCGUCUCCCUCCUAAGGAGAAGACUGCGGGUUCGAGUCCCGUAUGGAACG [G1A G6A C66U] to AUUCCAUUGGCGUAAUGGUAACGCGUUUCCCUCCUAAGGAGAAGACUGCGGGUUCGAGUCCCGUACGGAAUG [G1A G6A C27U C71U], the “yeast fitness (ln)” value falls from -0.113 to -0.238.

First: AUUCCAUUGGCGUAAUGGUAACGCGUCUCCCUCCUAAGGAGAAGAUUGCGGGUUCGAGUCCCGUACGGAUCG [G1A G6A C46U A70U]
Second: AUUCCAUUGGCGUAAUGGUAACGCGUCUCCCUCCUAAGGAGAAGAUUGCGGGUUCGAGUCCCGUACGGAGCG [G1A G6A C46U A70G]
The “yeast fitness (ln)” value of the first is lower: -0.103 for the first, -0.0807 for the second.

Compared with AUUCCAUUGGCGUAAUGGUAACGCGUCUCCCUCCUAAGGAGAAGAUUGCGGGUUCGAGUCCCGUAAGGAUCG [G1A G6A C46U C66A A70U], AUUCCAUUGGCGUAAUGGUAACGCGUCUCCCUCCUAAGGAGAAGAUUGCGGGUUCGAGUCCCGUACGGGGUG [G1A G6A C46U A69G A70G C71U] is higher in “yeast fitness (ln)” value: -0.134 for the first, -0.129 for the second.

Going from AUUCCAUUGGCGUAAUGGUAACGCGUCUCCCUCCUAAGGAGAAGAUUGCGGGUUCGAGUCCCGUAUGGGACG [G1A G6A C46U C66U A69G] to AUUCCAUUGGCGUAAUGGUAACGCGUCUCCCUCCUAAGGAGAAGACUGCGGGUUCGAGUCCCGUAUGGAGCG [G1A G6A C66U A70G], the “yeast fitness (ln)” value rises from -0.423 to -0.184.

First: AUUCCAUUGGCGUAAUGGUAACGCGUCUCCCUCCUAAGGAGAAGACUGCGGGUUCGAGUCCCGUAUGGAUCG [G1A G6A C66U A70U]
Second: AUUCCAUUGGCGUAAUGGUAACGCGUCUCCCUCCUAAGGAGAAGACUGCGGGUUCGAGUCCCGUAUGGGAUG [G1A G6A C66U A69G C71U]
The “yeast fitness (ln)” value of the first is lower: -0.0527 for the first, -0.0291 for the second.

Going from AUUCCUUUGGCGUAAUGGUAACGCGUCUCCCUCCUAAGGAGACGACUGCGGGUUCGAGUCCCGUACGGGAUG [G1A G6U A43C A69G C71U] to AUUCCAUUGGCGUAAUGGUAACGCGUCUCCCUCCUAAGGAGAAGACUGCGGGUUCGAGUCCCGUAUGGGACG [G1A G6A C66U A69G], the “yeast fitness (ln)” value falls from -0.28 to -0.346.

First: AUUCCAUUGGCGUAAUGGUAACGCGUCUCCCUCCUAAGGAGAAGAUUGCGGGUUCGAGUCCCGUAUGGGUUG [G1A G6A C46U C66U A69G A70U C71U]
Second: AUUCCAUUGGCGUAAUGGUAACGCGUCUCCCUCCUAAGGAGAAGAUUGCGGGUUCGAGUCCCGUACGGAACG [G1A G6A C46U]
The “yeast fitness (ln)” value of the first is lower: -0.363 for the first, -0.0333 for the second.

Compared with AUUCCUUUGGCGUAAUGGUAACGCGUCUCCCUCCUAAGGAGACGACUGCGGGUUCGAGUCCCGUACGGGUCG [G1A G6U A43C A69G A70U], AUUCCUUUGGCGUAAUGGUAACGCGUCUCCCUCCUAAGGAGACGACUGCGGGUUCGAGUCCCGUACGGGGCG [G1A G6U A43C A69G A70G] is lower in “yeast fitness (ln)” value: -0.326 for the first, -0.54 for the second.

First: AUUCCUUUGGCGUAAUGGUAACGCGUCUCCCUCCUAAGGAGACGAUUGCGGGUUCGAGUCCCGUACGGGUUG [G1A G6U A43C C46U A69G A70U C71U]
Second: AUUCCAUUGGCGUAAUGGUAACGCGUCUCCCUCCUAAGGAGAAGAUUGCGGGUUCGAGUCCCGUAUGGGGCG [G1A G6A C46U C66U A69G A70G]
The “yeast fitness (ln)” value of the first is lower: -0.434 for the first, -0.136 for the second.

Compared with AUUCCAUUGGCGUAAUGGUAACGCGUCUCCCUCCUAAGGAGAAGAUUGCGGGUUCGAGUCCCGUAUGGGUCG [G1A G6A C46U C66U A69G A70U], AUUCCAUUGGCGUAAUGGUAACGCGUCUCCCUCCUAAGGAGAAGAUUGCGGGUUCGAGUCCCGUAAGGAAUG [G1A G6A C46U C66A C71U] is lower in “yeast fitness (ln)” value: -0.0453 for the first, -0.258 for the second.

Going from AUUCCAUUGGCGUAAUGGUAACGCGUCUCCCUCCUAAGGAGAAGAUUGCGGGUUCGAGUCCCGUAUGGAUUG [G1A G6A C46U C66U A70U C71U] to AUUCCUUUGGCGUAAUGGUAACGCGUCUCCCUCCUAAGGAGACGACUGCGGGUUCGAGUCCCGUACGGGUUG [G1A G6U A43C A69G A70U C71U], the “yeast fitness (ln)” value falls from -0.0831 to -0.524.

Compared with AUUCCAUUGGCGUAAUGGUAACGCGUCUCCCUCCUAAGGAGAAGAUUGCGGGUUCGAGUCCCGUACGGGAUG [G1A G6A C46U A69G C71U], AUUCCAUUGGCGUAAUGGUAACGCGUCUCCCUCCUAAGGAGAAGACUGCGGGUUCGAGUCCCGUACGGAAUG [G1A G6A C71U] is lower in “yeast fitness (ln)” value: -0.252 for the first, -0.363 for the second.

For AUUCCUUUGGCGUAAUGGUAACGCGUCUCCCUCCUAAGGAGACGAUUGCGGGUUCGAGUCCCGUACGGGAUG [G1A G6U A43C C46U A69G C71U], the “yeast fitness (ln)” value was -0.263.
